# Assay outcomes from PubChem.
# The list is not random: actives were taken first. Their share in the collection is about 2.8%.
# Measles CPE: protection of cells from measles virus; Measles virus-infected cells, CPE protection, absorbance; protection (pct of control), % at 4 µM; 140,000 compounds, 1.5% hits; AID 841; in the data active means protection mostly above about 24%, no sharp cut-off; inactive means mostly below about 26%
# NPY Y1 blocker: NPY-Y1 (human) receptor antagonism. P25929. HEK293-CNG Y1 cells, membrane potential fluorescence; NPY at EC95, then isoproterenol. inhibition, % at 3.6 µM. 200,000 compounds, 1% hits;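 active means inhibition above the campaign mean inhibition of all tested compounds plus 3 SD, cut at about 20% in these data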;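 further: 0% = DMSO wells given NPY plus isoproterenol and 100% = isoproterenol alone without NPY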
#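 Material: HEK293 Y1/CNG channel cell line; also added: NPY (25 nM), isoproterenol (1 µM), Ro 20-1724 (25 µM); doses: one concentration, 3.6 µM, in 0.4% DMSO; schedule: compound incubation 1 h at room temperature, readout 45 min post-stimulation; technique: membrane potential fluorescence; measure: fluorescence ratio normalized to % inhibition between controls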
# NPY2 pot ag: human NPY-Y2 potentiation or agonism, primary screen; 220,000 compounds, 0.45% hits; activation, % at 3.6 µM; cells expressing NPY-Y2, potentiator/agonist read-out; in the data active means activation above about 27%;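 further: cells stimulated with NPY near EC25 plus isoproterenol at EC100; 0% = vehicle plus submaximal agonist and 100% = vehicle plus saturating agonist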
# Target sequence (P49146 whole entry, looked up): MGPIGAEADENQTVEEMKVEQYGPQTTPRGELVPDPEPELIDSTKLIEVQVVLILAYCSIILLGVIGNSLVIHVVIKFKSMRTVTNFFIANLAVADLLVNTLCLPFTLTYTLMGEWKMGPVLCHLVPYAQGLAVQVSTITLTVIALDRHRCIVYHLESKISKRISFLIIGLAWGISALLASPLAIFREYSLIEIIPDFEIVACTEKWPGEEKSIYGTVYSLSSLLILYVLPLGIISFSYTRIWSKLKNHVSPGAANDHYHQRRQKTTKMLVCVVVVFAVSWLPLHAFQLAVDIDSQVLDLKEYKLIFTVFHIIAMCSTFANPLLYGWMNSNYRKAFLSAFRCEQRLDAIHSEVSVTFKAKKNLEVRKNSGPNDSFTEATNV
# NPY1 pot ag: human NPY-Y1 potentiation or agonism, primary screen; P25929; activation, % at 3.6 µM; 220,000 compounds, 0.37% hits; AID 1304; NPY-Y1 expressing cells, potentiator/agonist activation; in the data active means activation above about 33%, passing the limit was not always enough;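 further: cells stimulated with NPY at EC10 then isoproterenol at EC100; 0% = low agonist plus stimulus and 100% = saturating agonist plus stimulus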
# Mdm2 ligase inh: blocks human Mdm2 ubiquitin ligase activity; Q00987; cell-based MDM2 ubiquitination luciferase reporter, 2 h; 0 = plate control, 100 = twice control, blank-subtracted; signal enhancement, % at 5 µM; 210,000 compounds, 0.11% hits; AID 1230;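 active means signal enhancement of 30% or more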;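 further: luminescence tracks abundance of the self-degrading MDM2-luciferase fusion protein; higher signal means inhibition of MDM2 E3 ligase activity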
#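 Assay system: stable mammalian line carrying autodegrading MDM2–luciferase fusion reporter; amount: 2000 cells seeded into each well; buffer or medium: DMEM; benchmarks: plate control and blank wells; signal: luciferase luminescence; timing: 2 h compound exposure at 37 °C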
# NPY Y2 blocker: antagonists of human neuropeptide Y receptor Y2. 140,000 compounds, 0.99% hits. NPY-Y2 expressing cells, antagonist mode. AID 793. P49146. inhibition, % at 2.7 µM; in the data active means inhibition above about 17%;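 further: 0% = vehicle with agonist challenge and 100% = reference antagonist with challenge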
# NPY-Y2 confirm: human NPY-Y2 potentiation or agonism, confirmation. shares compounds with NPY2 pot ag. cell-based NPY-Y2 potentiator/agonist assay. activation, % at 3.6 µM. 450 compounds, 20% hits. AID 1539; in the data active means activation above about 33%
# NPY-Y1 potentiator: potentiates or activates NPY-Y1, counter-screen for NPY-Y2 hits; shares compounds with NPY2 pot ag; 450 compounds, 20% hits; AID 1651; Y1 HEK293-CNG cells, membrane potential fluorescence; activation, % at 3.6 µM; in the data active means activation above about 45%;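 further: cells stimulated with submaximal NPY then isoproterenol with phosphodiesterase inhibitor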
# NPY-Y1 ag 2: activates human NPY-Y1, counter-screen for NPY-Y2 potentiators. shares compounds with NPY2 pot ag. HEK293 Y1-CNGC, membrane potential fluorescence, agonism. 450 compounds, 37% hits. activation, % at 3.6 µM;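 active means activation above the mean of DMSO-only control wells plus 3 SD, cut at about 18% in these data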;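 further: cells stimulated with 1 µM isoproterenol plus the PDE inhibitor Ro 20-1724; 0% = isoproterenol with DMSO and no NPY and 100% = 40 nM NPY; Y1 agonists lower the membrane potential dye signal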
# CNGC inh: counter-screen for NPY-Y2 potentiators: inhibitors of CNG channel activity; shares compounds with NPY2 pot ag; 450 compounds, 32% hits; inhibition, % at 3.6 µM; HEK293-CNG parental, isoproterenol cAMP, membrane potential fluorescence;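 active means inhibition above the control-well mean plus 3 SD of those wells, cut at about 22% in these data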;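 further: 0% = DMSO with isoproterenol and 100% = DMSO without isoproterenol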
# NPY-Y2 ag 2: activates human NPY-Y2 receptor in potentiator counter-screen; shares compounds with NPY2 pot ag; 450 compounds, 56% hits; activation, % at 3.6 µM; HEK293 Y2/CNGC cells, membrane potential fluorescence, agonist mode;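 active means activation above the mean of solvent-only control wells plus 3 SD, cut at about 10% in these data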;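 further: cells stimulated by isoproterenol with no NPY added so direct agonism is tested; 0% = DMSO with isoproterenol alone and 100% = NPY at EC100 plus isoproterenol; agonism lowers probe fluorescence through less cAMP and CNG channel opening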
# * = called active by the depositor; . = no result shown.
SMILES,Measles CPE,NPY Y1 blocker,NPY2 pot ag,NPY1 pot ag,Mdm2 ligase inh,NPY Y2 blocker,NPY-Y2 confirm,NPY-Y1 potentiator,NPY-Y1 ag 2,CNGC inh,NPY-Y2 ag 2
FC(F)(F)c1cccc(NC(=S)NNC(=S)Nc2cccc(C(F)(F)F)c2)c1,.,.,54.2*,34.3,-0.9,.,31.7,40.1,45.5*,44.2*,32.5*
Cn1cccc1/C=C1\SC(=S)N(NC(=O)c2ccccc2Cl)C1=O,3.0,0.3,-16.6,-2.5,4.0,4.1,.,.,.,.,.
Cc1nn(C)c(C)c1CNC(=O)c1nn2c(c1Cl)NC(c1cccs1)CC2C(F)(F)F (stereo unspecified),12.2,-7.3,29.3*,0.7,9.1,16.2,6.1,0.1,10.9,2.5,-3.2
CC(C)c1nnc(NC(=O)CCC(=O)Nc2ccc3cn[nH]c3c2)s1,.,.,38.8*,-3.6,-12.6,.,0.1,-0.9,3.5,5.9,13.4*
CCOc1ccc(CNCCNC(=O)c2nonc2N)cc1,.,1.6,-2.2,-8.4,-1.2,.,.,.,.,.,.
O=C(c1ccccc1)N1CCN(c2ncnc3sc4c(c23)CCC4)CC1,3.6,3.8,6.8,13.4,-16.7,7.7,.,.,.,.,.
COc1ccc(NC(=S)N/N=C/c2cccn2Cc2ccc(F)cc2)cc1,.,1.6,41.5*,20.0,-8.3,.,16.9,6.5,-1.8,2.0,5.1
CCCOc1ccc(/C=N/NC(=O)c2ccc(Cn3cc([N+](=O)[O-])cn3)o2)cc1,16.4,-1.9,40.7*,-31.3,-4.6,-3.1,0.3,1.9,-11.9,4.8,-0.8
CCCNC(=O)CN(c1cccc(F)c1)S(C)(=O)=O,2.4,0.1,6.2,-19.9,-1.0,1.4,.,.,.,.,.
CC(=O)Nc1ccc(C(=O)OCC(=O)Nc2c(F)cccc2F)cc1,.,.,-11.9,-7.8,-6.8,.,.,.,.,.,.
Clc1ccc2[nH]c3c(c2c1)CCc1cn[nH]c1-3,3.9,-13.0,46.1*,41.3,-11.1,-3.7,33.5*,45.0*,34.3*,35.4*,25.1*
CC(=O)Nc1ccc(S(=O)(=O)N2CCC(n3cnc4cc(F)ccc43)CC2)cc1,39.5,1.9,35.1*,9.8,-16.6,-0.4,8.1,7.3,4.3,3.7,-4.9
Cc1cc(NC(=O)c2ccccc2F)n(-c2nc3ccccc3[nH]2)n1,3.7,0.8,91.1*,19.9,-4.2,0.7,-0.7,-4.3,-3.3,4.6,1.3
Nc1nc(Nc2ccc(Cl)cc2)nc2ccccc12,2.5,-5.9,51.1*,36.5,7.2,-1.0,55.5*,65.0*,41.3*,50.4*,42.4*
CC(=O)Nc1ccc(-c2cc3ccccc3o2)cc1,5.6,2.4,28.6*,-5.8,-21.7,0.8,17.2,17.3,13.4,11.8,12.9*
CNC(=S)/N=C/NOCc1ccc(Cl)cc1Cl,.,2.1,4.3,-14.8,-8.2,.,.,.,.,.,.
Cc1ccnc(NC(=O)CCC(=O)N(CC(=O)NC2CCCCC2)Cc2cccs2)c1,.,-1.3,-9.4,15.9,-91.8,.,.,.,.,.,.
c1ccc(C2c3[nH]c4ccccc4c3CCN2Cc2cccn2-c2ccccn2)nc1 (stereo unspecified),.,.,-28.6,-1.0,-7.8,.,.,.,.,.,.
